Read-outs that look alike come from different tables or passages of the source.
Columns and labels:
[1] = for Maximum tolerated dose (MTD): 21-day cycles (DL 7)
[2] = system: refractory solid tumors and lymphoid malignancies; assay: Phase I trial: tumor response by RECIST 1.0; type: in vivo, human
[3] = Veliparib plasma pharmacokinetics; type: in vivo, human
In short: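 The oral test compound was dosed once daily at 20–60 mg with oral alkylator 50 or 100 mg daily. Plasma was sampled pre-dose and 0.5, 1, 1.5, 2, 3, 4, 6, 8 and 24 h post-dose on cycle 1 day 1 and on the last dosing day (7, 14 or 21). Blood was spun at 1,000 × g and plasma held at -70°C. Levels were read by LC-MS validated to FDA guidelines. Days were compared by two-tailed paired exact Wilcoxon test, with P < 0.05 taken as significant.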

[4] = system: poly(ADP-ribose) (PAR), a product of PARP; assay: PAR levels in tumor biopsies; type: in vivo, human; details: all five patients with paired pre- and post-dose biopsies, after 7 or 21 days of treatment; with cyclophosphamide
[5] = system: γH2AX; assay: γH2AX levels in circulating tumor cells; type: in vivo, human; details: day 2 of cycle 1; of nine patients with detectable CTCs; with cyclophosphamide
In short: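 During cycle 1, patients took the oral test compound once daily (20–60 mg) with daily oral alkylator (50 or 100 mg). Circulating tumour cells were scored for γH2AX positivity by a validated immunofluorescence assay run to standard operating procedures and compared with each patient's baseline.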

[6] = high-dose veliparib, preclinical model; cited from earlier work
[7] = studies conducted with veliparib; cited from earlier work
[8] = system: PARP; details: 24 hours after a single 50 mg dose; phase 0 trial; cited from earlier work

| Structure (SMILES) | Maximum tolerated dose (MTD) ([1]; cyclophosphamide daily with veliparib 60 mg daily) [mg] | Total No. of cycles ([2]; partial response, patient 15, breast cancer, dose level 5, with cyclophosphamide) [cycles] | Patients with prolonged stable disease among patients with known BRCA mutations ([2]; thirteen patients with known BRCA mutations, with cyclophosphamide) | Patients with partial response ([2]; veliparib with metronomic cyclophosphamide, 35 patients enrolled, RECIST 1.0) | Changes in PK parameters between baseline and day 7, 14, or 21 ([3]; co-administered metronomic cyclophosphamide) | half-life ([3]; human, plasma, oral) [h] | PK behavior of veliparib at DL 5 compared with other DLs ([3]; three patients on DL 5 (100 mg cyclophosphamide)) | Decrease in PAR levels in tumor biopsies [4] | Patients with an increased percentage of γH2AX-positive CTCs [5] | Tolerability of the study regimen ([1]; in vivo) | Maximum tolerated dose (MTD) ([1]; veliparib daily with cyclophosphamide 50 mg daily) [mg] | Seizures [6] | Cardiac toxicity related to study drug [7] | Inhibition of PARP activity in tumor biopsies [8] |
| --- | --- | --- | --- | --- | --- | --- | --- | --- | --- | --- | --- | --- | --- | --- |
| O=P1(N(CCCl)CCCl)NCCCO1 (centres unmarked) [cyclophosphamide] | 50 |  |  |  |  |  |  |  |  |  |  |  |  |  |
| C[C@]1(c2nc3c(C(N)=O)cccc3[nH]2)CCCN1 [veliparib, Veliparib] |  | 4 | three | Seven | No statistically significant changes | 5 ± 1.5 | not different | greater than 80% | Seven | well tolerated | 60 | caused seizures | no indication of cardiac toxicity | greater than 48% |
